From ChEMBL document CHEMBL5058577, “EUbOPEN Chemogenomics Library 2 (Multiplex)” (2022)

System: U2OS
Assay: Multiplex assay against U2OS
Assay type: toxicity, cell-based
Details: human
Method in brief: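 Phenotypes for tubulin, mitochondrial mass and membrane permeability are expressed as per cents of healthy-nucleus cells. Cells were stained live at seeding with Hoechst33342, BioTracker Green Microtubule Cytoskeleton Dye, MitoTracker Red and Annexin V Alexa Fluor 680, then imaged after compound addition on a CQ1 microscope at 37°C and 5% CO2. Machine-learning gating in CellPathfinder separated Hoechst high-intensity objects from normal cells, divided normal cells by nuclear state (healthy, pyknosed, fragmented) and divided pyknosed cells into mitotic or apoptotic.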

[1] = 12 h, 1 µM, compound concentration 1 uM, replicate 1
[2] = 12 h, 1 µM, compound concentration 1 uM, replicate 2
[3] = 12 h, 10 µM, compound concentration 10 uM, replicate 1
[4] = 12 h, 10 µM, compound concentration 10 uM, replicate 2
[5] = 24 h, 1 µM, compound concentration 1 uM, replicate 1
[6] = 24 h, 1 µM, compound concentration 1 uM, replicate 2
[7] = 24 h, 10 µM, compound concentration 10 uM, replicate 1
[8] = 24 h, 10 µM, compound concentration 10 uM, replicate 2
[9] = 48 h, 1 µM, compound concentration 1 uM, replicate 1
[10] = 48 h, 1 µM, compound concentration 1 uM, replicate 2
[11] = 48 h, 10 µM, compound concentration 10 uM, replicate 1
[12] = 48 h, 10 µM, compound concentration 10 uM, replicate 2

Question: O=C1COc2nccc(-c3ccccc3F)c2CN1Cc1cc(C(F)(F)F)cc(C(F)(F)F)c1 was tested. Which “Population Apoptotic (%)” value [1] did it give?
Answer: 52%

Question: What about the “Population Fragmented Nuclei (%)” value [1] of the same compound?
Answer: 19%

Question: And the “Population Healthy Nuclei (%)” value [1]?
Answer: 72%

Question: What about the “Population Hoechst High Intensity Objects (%)” value [1] of the same compound?
Answer: 4%

Question: What about the “Population Membrane Permeable-Phenotype (%)” value [1] of the same compound?
Answer: 6%

Question: What about the “Population Mitochondria Different-Phenotype (%)” value [1] of the same compound?
Answer: 2%

Question: And the “Population Mitotic Cells (%)” value [1]?
Answer: 47%

Question: What about the “Population Normal (%)” value [1] of the same compound?
Answer: 95%

Question: And the “Population Pyknosed Nuclei (%)” value [1]?
Answer: 8%

Question: And the “Population Tubulin-Different-Phenotype (%)” value [1]?
Answer: 4%

Question: And the “Total Cell Count” value [1]?
Answer: 252

Question: And the “Population Apoptotic (%)” value [2]?
Answer: 77%

Question: And the “Population Fragmented Nuclei (%)” value [2]?
Answer: 23%

Question: And the “Population Healthy Nuclei (%)” value [2]?
Answer: 67%

Question: And the “Population Hoechst High Intensity Objects (%)” value [2]?
Answer: 2%

Question: And the “Population Membrane Permeable-Phenotype (%)” value [2]?
Answer: 15%

Question: What about the “Population Mitochondria Different-Phenotype (%)” value [2] of the same compound?
Answer: 9%

Question: And the “Population Mitotic Cells (%)” value [2]?
Answer: 22%

Question: What about the “Population Normal (%)” value [2] of the same compound?
Answer: 97%

Question: And the “Population Tubulin-Different-Phenotype (%)” value [2]?
Answer: 11%

Question: What about the “Total Cell Count” value [2] of the same compound?
Answer: 108

Question: And the “Population Apoptotic (%)” value [3]?
Answer: 70%

Question: What about the “Population Fragmented Nuclei (%)” value [3] of the same compound?
Answer: 36%

Question: What about the “Population Healthy Nuclei (%)” value [3] of the same compound?
Answer: 47%

Question: And the “Population Hoechst High Intensity Objects (%)” value [3]?
Answer: 3%

Question: And the “Population Membrane Permeable-Phenotype (%)” value [3]?
Answer: 25%

Question: What about the “Population Mitochondria Different-Phenotype (%)” value [3] of the same compound?
Answer: 27%

Question: What about the “Population Mitotic Cells (%)” value [3] of the same compound?
Answer: 29%

Question: What about the “Population Normal (%)” value [3] of the same compound?
Answer: 96%

Question: And the “Population Pyknosed Nuclei (%)” value [3]?
Answer: 16%

Question: What about the “Population Tubulin-Different-Phenotype (%)” value [3] of the same compound?
Answer: 25%

Question: What about the “Total Cell Count” value [3] of the same compound?
Answer: 200

Question: And the “Population Apoptotic (%)” value [4]?
Answer: 100%

Question: And the “Population Fragmented Nuclei (%)” value [4]?
Answer: 16%

Question: And the “Population Healthy Nuclei (%)” value [4]?
Answer: 76%

Question: What about the “Population Hoechst High Intensity Objects (%)” value [4] of the same compound?
Answer: 5%

Question: What about the “Population Membrane Permeable-Phenotype (%)” value [4] of the same compound?
Answer: 17%

Question: And the “Population Mitochondria Different-Phenotype (%)” value [4]?
Answer: 23%

Question: What about the “Population Mitotic Cells (%)” value [4] of the same compound?
Answer: 0%

Question: What about the “Population Normal (%)” value [4] of the same compound?
Answer: 94%

Question: And the “Population Pyknosed Nuclei (%)” value [4]?
Answer: 7%

Question: What about the “Population Tubulin-Different-Phenotype (%)” value [4] of the same compound?
Answer: 13%

Question: What about the “Total Cell Count” value [4] of the same compound?
Answer: 112

Question: And the “Population Apoptotic (%)” value [5]?
Answer: 86%

Question: And the “Population Fragmented Nuclei (%)” value [5]?
Answer: 17%

Question: And the “Population Healthy Nuclei (%)” value [5]?
Answer: 74%

Question: What about the “Population Hoechst High Intensity Objects (%)” value [5] of the same compound?
Answer: 3%

Question: And the “Population Membrane Permeable-Phenotype (%)” value [5]?
Answer: 8%

Question: And the “Population Mitochondria Different-Phenotype (%)” value [5]?
Answer: 3%

Question: What about the “Population Mitotic Cells (%)” value [5] of the same compound?
Answer: 13%

Question: And the “Population Normal (%)” value [5]?
Answer: 96%

Question: And the “Population Pyknosed Nuclei (%)” value [5]?
Answer: 8%

Question: And the “Population Tubulin-Different-Phenotype (%)” value [5]?
Answer: 3%

Question: And the “Total Cell Count” value [5]?
Answer: 291

Question: What about the “Population Apoptotic (%)” value [6] of the same compound?
Answer: 83%

Question: And the “Population Fragmented Nuclei (%)” value [6]?
Answer: 18%

Question: And the “Population Healthy Nuclei (%)” value [6]?
Answer: 76%

Question: What about the “Population Hoechst High Intensity Objects (%)” value [6] of the same compound?
Answer: 4%

Question: What about the “Population Membrane Permeable-Phenotype (%)” value [6] of the same compound?
Answer: 12%

Question: And the “Population Mitochondria Different-Phenotype (%)” value [6]?
Answer: 7%

Question: What about the “Population Mitotic Cells (%)” value [6] of the same compound?
Answer: 16%

Question: And the “Population Normal (%)” value [6]?
Answer: 95%

Question: And the “Population Pyknosed Nuclei (%)” value [6]?
Answer: 5%

Question: And the “Population Tubulin-Different-Phenotype (%)” value [6]?
Answer: 5%

Question: What about the “Total Cell Count” value [6] of the same compound?
Answer: 121

Question: What about the “Population Apoptotic (%)” value [7] of the same compound?
Answer: 58%

Question: And the “Population Fragmented Nuclei (%)” value [7]?
Answer: 36%

Question: What about the “Population Healthy Nuclei (%)” value [7] of the same compound?
Answer: 43%

Question: And the “Population Hoechst High Intensity Objects (%)” value [7]?
Answer: 5%

Question: What about the “Population Membrane Permeable-Phenotype (%)” value [7] of the same compound?
Answer: 21%

Question: What about the “Population Mitochondria Different-Phenotype (%)” value [7] of the same compound?
Answer: 22%

Question: And the “Population Mitotic Cells (%)” value [7]?
Answer: 41%

Question: And the “Population Normal (%)” value [7]?
Answer: 94%

Question: What about the “Population Pyknosed Nuclei (%)” value [7] of the same compound?
Answer: 19%

Question: What about the “Population Tubulin-Different-Phenotype (%)” value [7] of the same compound?
Answer: 17%

Question: And the “Total Cell Count” value [7]?
Answer: 210

Question: What about the “Population Apoptotic (%)” value [8] of the same compound?
Answer: 100%

Question: What about the “Population Fragmented Nuclei (%)” value [8] of the same compound?
Answer: 21%

Question: And the “Population Healthy Nuclei (%)” value [8]?
Answer: 70%

Question: And the “Population Membrane Permeable-Phenotype (%)” value [8]?
Answer: 13%

Question: What about the “Population Mitochondria Different-Phenotype (%)” value [8] of the same compound?
Answer: 19%

Question: What about the “Population Mitotic Cells (%)” value [8] of the same compound?
Answer: 0%

Question: What about the “Population Pyknosed Nuclei (%)” value [8] of the same compound?
Answer: 8%

Question: What about the “Population Tubulin-Different-Phenotype (%)” value [8] of the same compound?
Answer: 7%

Question: And the “Total Cell Count” value [8]?
Answer: 126

Question: And the “Population Apoptotic (%)” value [9]?
Answer: 84%

Question: What about the “Population Fragmented Nuclei (%)” value [9] of the same compound?
Answer: 16%

Question: What about the “Population Healthy Nuclei (%)” value [9] of the same compound?
Answer: 74%

Question: And the “Population Hoechst High Intensity Objects (%)” value [9]?
Answer: 3%

Question: And the “Population Membrane Permeable-Phenotype (%)” value [9]?
Answer: 5%

Question: And the “Population Mitochondria Different-Phenotype (%)” value [9]?
Answer: 3%

Question: And the “Population Mitotic Cells (%)” value [9]?
Answer: 15%

Question: What about the “Population Normal (%)” value [9] of the same compound?
Answer: 96%

Question: What about the “Population Pyknosed Nuclei (%)” value [9] of the same compound?
Answer: 9%

Question: What about the “Population Tubulin-Different-Phenotype (%)” value [9] of the same compound?
Answer: 3%

Question: What about the “Total Cell Count” value [9] of the same compound?
Answer: 425

Question: And the “Population Apoptotic (%)” value [10]?
Answer: 76%

Question: And the “Population Fragmented Nuclei (%)” value [10]?
Answer: 19%

Question: And the “Population Healthy Nuclei (%)” value [10]?
Answer: 69%

Question: What about the “Population Membrane Permeable-Phenotype (%)” value [10] of the same compound?
Answer: 8%

Question: What about the “Population Mitochondria Different-Phenotype (%)” value [10] of the same compound?
Answer: 5%

Question: And the “Population Mitotic Cells (%)” value [10]?
Answer: 23%

Question: What about the “Population Pyknosed Nuclei (%)” value [10] of the same compound?
Answer: 10%

Question: And the “Total Cell Count” value [10]?
Answer: 166

Question: What about the “Population Apoptotic (%)” value [11] of the same compound?
Answer: 61%

Question: And the “Population Fragmented Nuclei (%)” value [11]?
Answer: 35%

Question: And the “Population Healthy Nuclei (%)” value [11]?
Answer: 46%

Question: What about the “Population Hoechst High Intensity Objects (%)” value [11] of the same compound?
Answer: 4%

Question: What about the “Population Membrane Permeable-Phenotype (%)” value [11] of the same compound?
Answer: 20%

Question: And the “Population Mitochondria Different-Phenotype (%)” value [11]?
Answer: 17%

Question: And the “Population Mitotic Cells (%)” value [11]?
Answer: 38%

Question: And the “Population Normal (%)” value [11]?
Answer: 95%

Question: What about the “Population Pyknosed Nuclei (%)” value [11] of the same compound?
Answer: 17%

Question: What about the “Population Tubulin-Different-Phenotype (%)” value [11] of the same compound?
Answer: 11%

Question: What about the “Total Cell Count” value [11] of the same compound?
Answer: 236

Question: And the “Population Apoptotic (%)” value [12]?
Answer: 85%

Question: What about the “Population Fragmented Nuclei (%)” value [12] of the same compound?
Answer: 25%

Question: And the “Population Healthy Nuclei (%)” value [12]?
Answer: 60%

Question: What about the “Population Membrane Permeable-Phenotype (%)” value [12] of the same compound?
Answer: 12%

Question: And the “Population Mitochondria Different-Phenotype (%)” value [12]?
Answer: 12%

Question: What about the “Population Mitotic Cells (%)” value [12] of the same compound?
Answer: 14%

Question: And the “Population Pyknosed Nuclei (%)” value [12]?
Answer: 14%

Question: And the “Population Tubulin-Different-Phenotype (%)” value [12]?
Answer: 3%

Question: What about the “Total Cell Count” value [12] of the same compound?
Answer: 151
